Source: ChEMBL document CHEMBL1136968, “Structurally simple inhibitors of lanosterol 14alpha-demethylase are efficacious in a rodent model of acute Chagas disease” (J Med Chem, 2009)
pEC50: −log10 of the molar value.

Columns and labels:
[1] = Toxicity against mouse 3T3 cells by resazurin assay; format: cell-based; settings: NIH3T3 cells
Method in brief: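 Murine 3T3 fibroblasts screened separately from the parasites. Host-cell growth was quantified by resazurin read-out and EC50 determined.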

Trypanosoma cruzi = assay: Antitrypanosomal activity against Trypanosoma cruzi Tulahuen amastigotes in mouse 3T3 cells by beta-galactosidase reporter gene assay; format: functional, organism-based; settings: NIH3T3
Method in brief: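 Tulahuen strain (TCII lineage) grown as intracellular amastigotes in murine 3T3 fibroblasts in 96-well plates. EC50 determined from triplicate screens. Standard errors within assays stayed below 15%.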

Structure (SMILES)	pEC50 (Trypanosoma cruzi)	pEC50 [1]
COC(=O)c1ccc(NCc2cncn2Cc2cccc(C(C)(C)C)c2)cc1-c1ccccc1	6.32	< 6.00
c1ccc(-c2ccc(Cn3cncc3CNc3ccc(-c4cc5ccccc5o4)c(-c4ccccc4)c3)cc2)cc1	7.40	< 5.00
O=[N+]([O-])c1ccc(Cn2cncc2CNc2cccc(-c3ccccc3)c2)cc1	7.00	5.00
c1ccc(-c2ccc(Cn3cncc3CNc3ccc(N4CCCCC4)c(-c4ccccc4)c3)cc2)cc1	7.64	< 6.00
COC(=O)c1ccc(NCc2cncn2Cc2ccccc2C)cc1-c1ccccc1	6.00	5.00
CS(=O)(=O)c1ccc(Cn2cncc2CNc2ccc(-c3nc4ccccc4s3)c(-c3ccccc3)c2)cc1	< 6.00	< 6.00
c1ccc(-c2ccc(Cn3cncc3CNc3ccc(-c4ccccc4)cc3)cc2)cc1	6.70	< 5.00
Cc1cccc(-c2cccc(NCc3cncn3Cc3ccccc3)c2)c1C	6.59	< 6.00
c1ccc(-c2ccc(Cn3cncc3CNc3ccc(-c4ccc[nH]4)c(-c4ccccc4)c3)cc2)cc1	7.00	< 5.00
COC(=O)c1ccc(NCc2cncn2Cc2cccc([N+](=O)[O-])c2)cc1-c1ccccc1	7.52	< 5.00
CC(C)c1cccc(NCc2cncn2Cc2ccccc2)c1	< 6.00	< 6.00
CC(=O)c1ccc(NCc2cncn2Cc2ccc(-c3ccccc3)cc2)cc1-c1ccccc1	7.40	< 5.00
COC(=O)c1ccc(NCc2cncn2Cc2ccc([N+](=O)[O-])cc2)cc1-c1ccccc1	7.00	< 5.00
COC(=O)c1ccc(NCc2cncn2Cc2ccc(-c3ccccc3)cc2)cc1	7.10	< 5.00
CC(C)c1ccc(Cn2cncc2CNc2ccc(-c3nc4ccccc4s3)c(-c3ccccc3)c2)cc1	6.27	< 6.00
Cc1cccc(-c2cc(NCc3cncn3Cc3ccc(-c4ccccc4)cc3)ccc2-c2nc3ccccc3s2)c1C	7.19	< 6.00
CCC(=O)c1ccc(NCc2cncn2Cc2ccc(-c3ccccc3)cc2)cc1-c1ccccc1	7.40	< 5.00
COC(=O)c1ccc(NCc2cncn2Cc2ccccc2C#N)cc1-c1ccccc1	6.70	4.60
CC(C)OC(=O)c1ccc(NCc2cncn2Cc2ccc(-c3ccccc3)cc2)cc1-c1ccccc1	7.30	< 5.00
CCCC(=O)c1ccc(NCc2cncn2Cc2ccc(-c3ccccc3)cc2)cc1-c1ccccc1	7.40	< 5.00
COC(=O)c1ccc(NCc2cncn2Cc2ccccc2Br)cc1-c1ccccc1	7.00	5.00
COC(=O)c1ccc(NCc2cncn2Cc2cccc(N)c2)cc1-c1ccccc1	6.89	< 5.00
c1ccc(-c2ccc(Cn3cncc3CNc3ccccc3-c3ccccc3)cc2)cc1	7.10	< 5.00
c1ccc(-c2ccc(Cn3cncc3CNc3ccc(-c4ccccc4)c(-c4ccccc4)c3)cc2)cc1	7.10	< 5.00

Structure (SMILES)	pEC50 (Trypanosoma cruzi)	pEC50 [1]
O=C(c1ccc(NCc2cncn2Cc2ccc(-c3ccccc3)cc2)cc1-c1ccccc1)N1CCCCC1	7.62	< 6.00
Cc1cccc(-c2cccc(NCc3cncn3Cc3ccccc3)c2)c1	6.26	< 6.00
CCc1ccc(Cn2cncc2CNc2ccc(-c3nc4ccccc4s3)c(-c3ccccc3)c2)cc1	6.96	< 6.00
Cc1ccccc1-c1cc(NCc2cncn2Cc2ccc(-c3ccccc3)cc2)ccc1-c1nc2ccccc2s1	7.51	< 6.00
Fc1ccc(Cn2cncc2CNc2ccc(-c3nc4ccccc4s3)c(-c3ccccc3)c2)c(F)c1	6.38	< 6.00
c1ccc(Cn2cncc2CNc2cccc(-c3ccccc3)c2)cc1	6.44	< 6.12
COC(=O)c1ccc(NCc2cncn2Cc2ccc(OC)cc2)cc1-c1ccccc1	7.60	
Clc1ccc(Cn2cncc2CNc2ccc(-c3nc4ccccc4s3)c(-c3ccccc3)c2)cc1	6.60	< 6.00
COC(=O)c1ccc(NCc2cncn2Cc2ccccc2[N+](=O)[O-])cc1-c1ccccc1	7.00	5.00
COC(=O)c1ccc(NCc2cncn2Cc2ccc(C#N)cc2)cc1-c1ccccc1	7.60	< 5.00
c1ccc(Cn2cncc2CNc2cccc(-c3cccnc3)c2)cc1	6.22	< 6.00
Cc1ccc(Cn2cncc2CNc2cccc(-c3ccccc3)c2)cc1	7.00	5.00
COC(=O)c1ccc(NCc2cncn2Cc2cccc(F)c2)cc1-c1ccccc1	6.82	< 6.00
COC(=O)c1ccc(NCc2cncn2Cc2ccccc2Cl)cc1-c1ccccc1	7.00	5.00
c1ccc(-c2ccc(Cn3cncc3CNc3ccc(-c4onc5ccccc45)c(-c4ccccc4)c3)cc2)cc1	7.30	< 5.00
c1ccc(Cn2cncc2CNc2cccc(-c3ccncc3)c2)cc1	6.29	< 6.00
COC(=O)c1ccc(NCc2cncn2Cc2ccc(N)cc2)cc1-c1ccccc1	6.60	< 5.00
Cc1ccccc1-c1ccc(Cn2cncc2CNc2ccc(-c3nc4ccccc4s3)c(-c3ccccc3)c2)cc1	6.92	< 6.00
Clc1ccc(Cn2cncc2CNc2cccc(-c3ccccc3)c2)cc1	7.10	5.00
COC(=O)c1ccc(NCc2cncn2Cc2ccccc2)cc1-c1ccccc1	7.10	< 6.00
COC(=O)c1ccc(NCc2cncn2Cc2cccc(C#N)c2)cc1-c1ccccc1	7.00	< 5.00
Cc1ccccc1-c1cccc(NCc2cncn2Cc2ccccc2)c1	6.64	< 6.00
c1ccc(-c2ccc(Cn3cncc3CNc3ccc(-c4nc5ccccc5o4)c(-c4ccccc4)c3)cc2)cc1	7.00	< 5.00

These reach a higher pEC50 (Trypanosoma cruzi). Values come first.

pEC50 (Trypanosoma cruzi)	Structure (SMILES)	pEC50 [1]
9.10	COc1ccc(NCc2cncn2Cc2ccc(-c3ccccc3)cc2N)cc1-c1ccccc1	< 6.00
8.82	N#Cc1ccc(NCc2cncn2Cc2ccc(-c3ccccc3)cc2N)cc1-c1ccccc1	< 6.00
7.70	COC(=O)c1ccc(NCc2cncn2Cc2cccc(Cl)c2)cc1-c1ccccc1	< 5.00
8.30	COC(=O)c1ccc(NCc2cncn2Cc2ccccc2N)cc1-c1ccccc1	4.60
8.30	COC(=O)c1ccc(NCc2cncn2Cc2ccc(C)cc2)cc1-c1ccccc1	4.30
8.30	COC(=O)c1ccc(NCc2cncn2Cc2ccc(Cl)cc2)cc1-c1ccccc1	4.60
7.68	COC(=O)c1ccc(NCc2cncn2Cc2ccc(F)cc2F)cc1-c1ccccc1	< 6.00
7.70	COC(=O)c1ccc(NCc2cncn2Cc2ccc(Br)cc2)cc1-c1ccccc1	< 5.00
8.89	N#Cc1ccc(NCc2cncn2Cc2ccc(-c3ccccc3)cc2)cc1-c1ccccc1	< 6.00
7.70	CN(C)c1ccc(NCc2cncn2Cc2ccc(-c3ccccc3)cc2)cc1-c1ccccc1	< 6.00
8.62	CNC(=O)c1ccc(NCc2cncn2Cc2ccc(-c3ccccc3)cc2)cc1-c1ccccc1	< 6.00
7.70	COC(=O)c1ccc(NCc2cncn2Cc2cccc(C)c2)cc1-c1ccccc1	< 5.00
7.92	CNC(=O)c1ccc(NCc2cncn2Cc2ccc(-c3ccccc3)cc2N)cc1-c1ccccc1	< 6.00
8.00	CCOC(=O)c1ccc(NCc2cncn2Cc2ccc(-c3ccccc3)cc2)cc1-c1ccccc1	< 5.00
8.00	c1ccc(-c2ccc(Cn3cncc3CNc3ccc(-c4noc5ccccc45)c(-c4ccccc4)c3)cc2)cc1	< 5.00
8.15	COc1ccc(NCc2cncn2Cc2ccc(-c3ccccc3)cc2)cc1-c1ccccc1	< 6.00
7.66	c1ccc(-c2ccc(Cn3cncc3CNc3ccc(N4CCCC4)c(-c4ccccc4)c3)cc2)cc1	< 6.00
8.03	CN(C)C(=O)c1ccc(NCc2cncn2Cc2ccc(-c3ccccc3)cc2)cc1-c1ccccc1	< 6.00
7.70	COC(=O)c1ccc(NCc2cncn2Cc2cccc(Br)c2)cc1-c1ccccc1	< 5.00
8.00	O=C(OC1CCCCC1)c1ccc(NCc2cncn2Cc2ccc(-c3ccccc3)cc2)cc1-c1ccccc1	< 5.00
9.30	COC(=O)c1ccc(NCc2cncn2Cc2ccc(-c3ccccc3)cc2)cc1-c1ccccc1	< 6.00
8.00	c1ccc(-c2ccc(Cn3cncc3CNc3cccc(-c4ccccc4)c3)cc2)cc1	5.00
8.05	c1ccc(-c2ccc(Cn3cncc3CNc3ccc(-c4cncs4)c(-c4ccccc4)c3)cc2)cc1	< 6.00
8.00	Nc1cc(-c2ccccc2)ccc1Cn1cncc1CNc1ccc(-c2cncs2)c(-c2ccccc2)c1	< 6.00
8.22	Clc1ccc(NCc2cncn2Cc2ccc(-c3ccccc3)cc2)cc1-c1ccccc1	< 6.00
